# pIC50: −log10 of the molar value. Values joined by “and” are separate entries in the source; they are usually repeats but may differ in a detail not shown here. Equal entries are not always repeated. Active and inactive are the calls of the source.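 The calls were made as follows: active = peak inhibition above 30% of the KCNK3 potassium channel at some dose, plus a fitted dose response curve; inactive = no inhibition at any dose, or no fitted curve.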
# Molecular target: Potassium channel subfamily K member 3 (Rattus norvegicus) (UniProt O54912)
# Sequence (O54912 whole entry, looked up): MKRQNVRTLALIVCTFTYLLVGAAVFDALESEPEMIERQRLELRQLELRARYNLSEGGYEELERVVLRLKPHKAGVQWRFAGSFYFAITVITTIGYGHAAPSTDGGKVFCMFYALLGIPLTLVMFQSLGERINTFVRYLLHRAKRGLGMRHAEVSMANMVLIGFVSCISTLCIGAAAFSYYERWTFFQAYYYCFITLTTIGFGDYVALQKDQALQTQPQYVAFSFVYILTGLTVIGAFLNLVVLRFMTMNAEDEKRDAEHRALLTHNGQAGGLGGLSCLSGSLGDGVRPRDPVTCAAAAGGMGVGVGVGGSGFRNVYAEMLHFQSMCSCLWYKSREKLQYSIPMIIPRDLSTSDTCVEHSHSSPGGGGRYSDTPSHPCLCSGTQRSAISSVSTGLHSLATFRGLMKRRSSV
# Assay: KCNK3 potassium channel inhibitors, SAR follow-up, selectivity assay for KCNK9 inhibitor project, cell-based, FluxOR thallium flux, CRC set 3 (AID 623894)
# Details: KCNK3-expressing cell line, FluxOR thallium flux fluorescence
# Summary of the method: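 Test system: Tetracycline-induced KCNK3 CHO cells | Measured by: FluxOR thallium-sensitive dye kinetic fluorescence | Replication: Duplicates or more | Timing: 90 min dye, 20 min compound, room temperature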
row,pIC50,SMILES
1,5.96,COc1cccc(-c2n[nH]c(=S)n2[C@H](C)[C@@H]2CC3CC[C@H]2C3)c1
2,6.09 and 5.18,C[C@@H]([C@@H]1CC2CC[C@H]1C2)n1c(-c2ccco2)n[nH]c1=S
3,5.22,C[C@H](C1CCCCC1)n1c(-c2ccsc2)n[nH]c1=S
4,4.61,CC(C1CC2CCC1C2)n1c(SCC(=O)N2CCN(C)CC2)nnc1-c1ccco1 (configuration not stated)
5,5.23,C[C@H](C1CCCCC1)n1c(-c2ccccc2F)n[nH]c1=S
6,4.91,COc1cccc(-c2n[nH]c(=S)n2[C@H](C)C2CCCCC2)c1
7,5.78,CC(C1CC2CCC1C2)n1c(SCCc2cccc(O)c2)nnc1-c1ccco1 (configuration not stated)
8,5.33,CC(C1CC2CCC1C2)n1c(-c2ccco2)nn(CCc2ccncc2)c1=S (configuration not stated)
9,6.49,COc1ccc(C(=O)CCSc2nnc(-c3ccco3)n2C(C)C2CC3CCC2C3)cc1OC (configuration not stated)
10,6.70,COc1ccc(CC(=O)NCc2ccccc2-c2ccccc2C(=O)NCc2ccc(F)cc2F)cc1
11,6.80,C[C@H]([C@@H]1CC2CC[C@H]1C2)n1c(-c2ccco2)n[nH]c1=S
12,5.66,COc1ccc(CSc2nnc(-c3ccco3)n2C(C)C2CC3CCC2C3)cc1OC (configuration not stated)
13,4.52,COc1ccc(NC(=O)CSc2nnc(-c3ccco3)n2C(C)C2CC3CCC2C3)cc1OC (configuration not stated)
14,5.73,CC(C1CC2CCC1C2)n1c(SCCc2ccccn2)nnc1-c1ccco1 (configuration not stated)
15,4.97,CC(C1C[C@H]2CCC1C2)n1c(-c2ccsc2)n[nH]c1=S (some centres not stated)
16,5.93,CC([C@@H]1CC2CC[C@H]1C2)n1c(-c2ccsc2)n[nH]c1=S (some centres not stated)
17,6.92,C[C@H]([C@@H]1CC2CC[C@H]1C2)n1c(-c2ccccc2F)n[nH]c1=S
18,6.05,COc1cccc(CCSc2nnc(-c3ccco3)n2C(C)C2CC3CCC2C3)c1 (configuration not stated)
19,5.76,COc1cccc(-c2nnc(SSc3nnc(-c4cccc(OC)c4)n3C(C)C3CC4CCC3C4)n2C(C)C2CC3CCC2C3)c1 (configuration not stated)

# Same assay, conditions: KCNK3-expressing cell line, FluxOR thallium flux fluorescence; at 30 µM (top of the series)
row,"flux ratio, lower = inhibition",SMILES
1,inactive,CC(C1CC2CCC1C2)n1c(N)nnc1-c1ccco1 (configuration not stated)
2,inactive,CC(C1CC2CCC1C2)n1c(SCCN2CCOCC2)nnc1-c1ccco1 (configuration not stated)
3,inactive,CC(C1CCN(C)CC1)n1c(-c2ccco2)n[nH]c1=S (configuration not stated)

# — PubChem BioAssay AID623894 (Johns Hopkins Ion Channel Center, 2012)
